Data reported in ChEMBL document CHEMBL4145675, “2-Phenylquinoline S. aureus NorA Efflux Pump Inhibitors: Evaluation of the Importance of Methoxy Group Introduction” (J Med Chem, 2018).
≈ marks a conversion by molar mass, not a printed value. Calls of active or inactive are those of the source. No cut-off for these calls is given here.

Assays:
[1] = test system: Staphylococcus aureus; assay: Antimicrobial activity against NorA overexpressing Staphylococcus aureus SA-K2378 by microdilution method; format: organism-based; details: in vivo
How it was run: (§1)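 CLSI broth microdilution MIC of the compound alone. Strains: SA-K1902 (norA deleted), SA-K2378 (SA-K1902 carrying norA plus its promoter on multicopy plasmid pCU1), SA-1199B (norA overexpressing, GrlA A116E).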

[2] = test system: Staphylococcus aureus; assay: Antimicrobial activity against Staphylococcus aureus ATCC 25923 by microdilution method; format: organism-based; details: in vivo
How it was run: (§2)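 Broth microdilution MIC per CLSI guidelines. ATCC 25923 is norA wild-type. SA-1199B overexpresses norA and carries an A116E GrlA substitution.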

[3] = test system: Staphylococcus aureus; assay: Antimicrobial activity against Staphylococcus aureus SA-1199B expressing wild type norA by microdilution method; format: organism-based; details: in vivo; how it was run: as §2
[4] = test system: Staphylococcus aureus; assay: Antimicrobial activity against NorA deficient Staphylococcus aureus SA-K1902 by microdilution method; format: organism-based; details: in vivo; how it was run: as §1
[5] = Cytotoxicity in human HepG2 cells assessed as reduction in cell viability incubated for 24 hrs by ATP bioluminescence assay; format: cell-based
How it was run: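 Cells were grown to confluence overnight in RPMI 1640 with 10% heat-inactivated fetal calf serum, penicillin and streptomycin. Monolayers were exposed for 24 h at 37 °C to scalar concentrations (0-250 µg/mL). Viability was read by ATP bioluminescence, each concentration in triplicate. CC50 is the concentration reducing cell number by 50% versus untreated controls.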

[6] = test system: Staphylococcus aureus; assay: Synergistic potentiation of ciprofloxacin-induced antimicrobial activity against norA deleted Staphylococcus aureus SA-K1902 at 0.78 to 100 ug/ml by microdilution method based Checkerboard assay; format: functional, organism-based
[7] = target: T1, Quinolone resistance protein NorA (Staphylococcus aureus) (UniProt P0A0J7); assay: Inhibition of NorA in Staphylococcus aureus SA-1199B expressing GrlA A116E mutant assessed as minimal potentiating drug concentration causing 8 fold reduction in ciprofloxacin MIC by microdilution method based Checkerboard assay
T1 sequence (whole entry): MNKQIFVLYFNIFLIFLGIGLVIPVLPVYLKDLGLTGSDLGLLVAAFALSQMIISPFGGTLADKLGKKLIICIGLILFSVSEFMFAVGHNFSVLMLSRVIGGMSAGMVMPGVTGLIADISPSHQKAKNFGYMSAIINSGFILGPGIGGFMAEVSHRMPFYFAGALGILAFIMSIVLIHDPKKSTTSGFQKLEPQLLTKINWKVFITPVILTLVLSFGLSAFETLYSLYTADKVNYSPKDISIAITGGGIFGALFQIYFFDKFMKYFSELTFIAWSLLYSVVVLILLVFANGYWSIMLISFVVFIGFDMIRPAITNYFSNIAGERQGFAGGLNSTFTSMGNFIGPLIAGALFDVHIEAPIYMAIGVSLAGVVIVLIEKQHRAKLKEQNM

[8] = target: T1, Quinolone resistance protein NorA (Staphylococcus aureus); assay: Inhibition of NorA in Staphylococcus aureus SA-K2378 assessed as synergistic potentiation of ciprofloxacin-induced antimicrobial activity at 0.78 to 100 ug/ml by microdilution method based Checkerboard assay
[9] = test system: Staphylococcus aureus; assay: Antimicrobial activity against Staphylococcus aureus SA-1199B expressing wild type norA and co-expressing GrlA A116E mutant by microdilution method; format: organism-based; details: in vivo; how it was run: as §1
[10] = target: Quinolone resistance protein NorA (Staphylococcus aureus, UniProt P0A0J7, A116E); assay: Inhibition of NorA in Staphylococcus aureus SA-1199B expressing GrlA A116E mutant assessed as reduction in EtBr efflux incubated for 5 mins by fluorescence based assay
How it was run: (§3)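 Cells were grown overnight in cation-supplemented Mueller-Hinton broth at 35 °C and subcultured to OD600 0.7–0.8. They were loaded at OD600 0.8 with 25 µM EtBr plus 100 µM CCCP (final) for 20 min at room temperature. Cells were then resuspended in fresh broth with or without compound, 50 µM for the single-point screen or a concentration series for IC50. Fluorescence (ex 485/em 645 nm) was read for 5 min. Inhibition was calculated from the fluorescence decrease versus untreated cells. Biological triplicate, each run twice.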

[11] = target: T1, Quinolone resistance protein NorA (Staphylococcus aureus); assay: Inhibition of NorA in Staphylococcus aureus SA-1199B expressing GrlA A116E mutant assessed as reduction in EtBr efflux at 50 uM incubated for 5 mins by fluorescence based assay; how it was run: as §3
[12] = target: T1, Quinolone resistance protein NorA (Staphylococcus aureus); assay: Inhibition of NorA in Staphylococcus aureus SA-1199B expressing GrlA A116E mutant assessed as synergistic potentiation of ciprofloxacin-induced antimicrobial activity at 0.78 to 100 ug/ml by microdilution method based Checkerboard assay
[13] = test system: Staphylococcus aureus; assay: Synergistic potentiation of ciprofloxacin-induced antimicrobial activity against Staphylococcus aureus SA-1199 at 0.78 to 100 ug/ml by microdilution method based Checkerboard assay; format: functional, organism-based
[14] = test system: Staphylococcus aureus; assay: Synergistic potentiation of ciprofloxacin-induced antimicrobial activity against wild type Staphylococcus aureus ATCC 25923 at 0.78 to 100 ug/ml by microdilution method based Checkerboard assay; format: functional, organism-based
[15] = target: T1, Quinolone resistance protein NorA (Staphylococcus aureus); assay: Inhibition of NorA in Staphylococcus aureus SA-K2378 assessed as synergistic potentiation of ciprofloxacin-induced antimicrobial activity at 0.78 ug/ml by microdilution method based Checkerboard assay
[16] = target: T1, Quinolone resistance protein NorA (Staphylococcus aureus); assay: Inhibition of NorA in Staphylococcus aureus SA-1199B expressing GrlA A116E mutant assessed as synergistic potentiation of ciprofloxacin-induced antimicrobial activity at 0.78 ug/ml by microdilution method based Checkerboard assay
[17] = test system: Staphylococcus aureus; assay: Antimicrobial activity against mepA deficient Staphylococcus aureus SA-K2885 by microdilution method; format: organism-based; details: in vivo
How it was run: (§4)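 CLSI broth microdilution MIC of the compound alone in norA-deleted strains. SA-K2885 carries empty pALC2073 and SA-K2886 carries pALC2073-mepA (xyl/tetO promoter). 0.05 µg/mL tetracycline was present throughout to induce.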

[18] = test system: Staphylococcus aureus; assay: Antimicrobial activity against mepA overexpressing Staphylococcus aureus SA-K2886 by microdilution method; format: organism-based; details: in vivo; how it was run: as §4

O=C(O)c1cn(C2CC2)c2cc(N3CCNCC3)c(F)cc2c1=O [CIPROFLOXACIN]
MIC [1]: 2.5 µg/mL (≈ 7.54 µM) | MIC [2]: 0.31 µg/mL (≈ 0.936 µM) | MIC [3]: 0.63 µg/mL (≈ 1.9 µM) | MIC [4]: 0.31 µg/mL (≈ 0.936 µM) | CC50 at 24 h [5]: 139 µg/mL (≈ 418 µM)

COC(=O)[C@H]1[C@H]2C[C@@H]3c4[nH]c5cc(OC)ccc5c4CCN3C[C@H]2C[C@@H](OC(=O)c2cc(OC)c(OC)c(OC)c2)[C@@H]1OC [RESERPINE]
Activity [6]: inactive | Activity [7]: > 100 µg/mL | MIC [2]: > 100 µg/mL | MIC [3]: > 100 µg/mL | inhibition [8]: Active | MIC [4]: > 100 µg/mL | MIC [9]: > 164 µM

CCCOc1ccc(-c2cc(OCCN(CC)CC)c3cc(OC)ccc3n2)cc1
IC50 [10]: 4.7 µM | Activity [7]: 6.25 µg/mL | inhibition [11]: 99% | inhibition [12]: Active | MIC [2]: 50 µg/mL (≈ 122 µM) | MIC [3]: 50 µg/mL (≈ 122 µM) | MIC [9]: 122 µM (≈ 49.8 µg/mL) | inhibition [13]: Active | CC50 at 24 h [5]: 5 µg/mL (≈ 12.2 µM) | synergistic potentiation of ciprofloxacin activity [14]: Active

CCCOc1ccc(-c2cc(OCCN(CC)CC)c3ccc(OC)cc3n2)cc1
fold change (FC) [15]: 16 | Activity [6]: inactive | inhibition [16]: Active | IC50 [10]: 4.7 µM | Activity [7]: 6.25 µg/mL | inhibition [11]: 100% | inhibition [12]: Active | MIC [2]: 50 µg/mL (≈ 122 µM) | MIC [3]: > 100 µg/mL | inhibition [8]: Active | MIC [4]: 25 µg/mL (≈ 61.2 µM) | MIC [9]: > 245 µM | inhibition [13]: Active | CC50 at 24 h [5]: 7.7 µg/mL (≈ 18.8 µM) | synergistic potentiation of ciprofloxacin activity [14]: Active

CCCOc1ccc(-c2cc(OCCN(CC)CC)c3ccccc3n2)cc1
Activity [6]: inactive | Activity [7]: 12.5 µg/mL | MIC [2]: 100 µg/mL (≈ 264 µM) | MIC [3]: > 100 µg/mL | inhibition [8]: Active | MIC [4]: 50 µg/mL (≈ 132 µM) | MIC [9]: > 241 µM

CCCOc1ccc(-c2cc(OCCN3CCCCC3)c3ccc(OC)cc3n2)cc1
IC50 [10]: 4 µM | Activity [7]: 3.13 µg/mL | inhibition [11]: 100% | inhibition [12]: Active | MIC [2]: 50 µg/mL (≈ 119 µM) | MIC [3]: > 100 µg/mL | MIC [9]: 238 µM (≈ 100 µg/mL) | inhibition [13]: Active | CC50 at 24 h [5]: 71.5 µg/mL (≈ 170 µM) | synergistic potentiation of ciprofloxacin activity [14]: Active

CC[n+]1c(-c2ccccc2)c2cc(N)ccc2c2ccc(N)cc21.[Br-] [HOMIDIUM BROMIDE]
MIC [17]: 0.63 µg/mL | MIC [18]: 25 µg/mL

CCCOc1ccc(-c2cc(OCCN3CCc4cc(OC)c(OC)cc4C3)c3c(OC)cc(OC)cc3n2)cc1
Activity [6]: inactive | inhibition [16]: Active | IC50 [10]: 1.6 µM | Activity [7]: < 100 µg/mL | inhibition [11]: 86.5% | inhibition [12]: Active | MIC [2]: 100 µg/mL (≈ 179 µM) | MIC [3]: 100 µg/mL (≈ 179 µM) | inhibition [8]: Active | MIC [9]: 179 µM (≈ 100 µg/mL) | inhibition [13]: Active | synergistic potentiation of ciprofloxacin activity [14]: Active

CCCOc1ccc(-c2cc(OCCN3CCc4cc(OC)c(OC)cc4C3)c3cc(OC)cc(OC)c3n2)cc1
fold change (FC) [15]: 8 | Activity [6]: inactive | inhibition [16]: Active | IC50 [10]: 3.8 µM | Activity [7]: 3.13 µg/mL | inhibition [11]: 86.7% | inhibition [12]: Active | MIC [2]: 25 µg/mL (≈ 44.7 µM) | MIC [3]: 25 µg/mL (≈ 44.7 µM) | inhibition [8]: Active | MIC [4]: 25 µg/mL (≈ 44.7 µM) | MIC [9]: 45 µM (≈ 25.1 µg/mL) | inhibition [13]: Active | synergistic potentiation of ciprofloxacin activity [14]: Active
